{"data": "Measurements pooled from the literature", "Dipeptidyl peptidase 8": "Dipeptidyl peptidase 8 (Homo sapiens, UniProt Q6V1X1)", "USP8": "Ubiquitin carboxyl-terminal hydrolase 8 (USP8, Homo sapiens, UniProt P40818)", "HDAC1": "Histone deacetylase 1 (HDAC1, Homo sapiens, UniProt Q13547)", "TACR2": "Substance-K receptor (TACR2, Homo sapiens, UniProt P21452)", "note": "Each line is one published result; the experiments were not run side by side."}
{"Compound": "CCOC(=O)c1ccc(OC(=O)CCCCCNC(=N)N)cc1", "target": "Dipeptidyl peptidase 8", "observed": "enzyme activity", "action": "inhibitor", "tested at": "10 µM", "inhibition [%]": 13}
{"Compound": "C#Cc1n[nH]c2c(-c3cn([C@@H](C)c4ccccc4)c(=O)[nH]c3=O)cc(F)cc12", "target": "Tyrosine-protein kinase Yes (YES1, Homo sapiens, UniProt P07947)", "observed": "enzyme activity", "action": "inhibitor", "tested at": "0.1 µM", "inhibition [%]": -3.5}
{"Compound": "COc1cc(Nc2ncc(F)c(Nc3ccc4c(n3)NC(=O)C(C)(C)O4)n2)cc(OC)c1OC", "target": "Ephrin type-A receptor 6 (EPHA6, Homo sapiens, UniProt Q9UF33)", "observed": "binding", "method": "competition with immobilised ligand", "tested at": "10 µM", "inhibition [%]": 82}
{"Compound": "N=C(N)c1ccc2cc(OC(=O)c3ccc(N=C(N)N)cc3)ccc2c1", "target": "USP8", "observed": "enzyme activity", "action": "inhibitor", "tested at": "10 µM", "inhibition [%]": 5}
{"Compound": "O=C(CNC(=O)c1coc(-c2ccccc2O)n1)Nc1ccccc1", "target": "HDAC1", "observed": "enzyme activity", "action": "inhibitor", "tested at": "20 µM", "inhibition [%]": 26}
{"Compound": "O=c1ccc2cc3ccoc3cc2o1", "target": "Histone deacetylase 8 (HDAC8, Homo sapiens, UniProt Q9BY41)", "observed": "enzyme activity", "action": "inhibitor", "tested at": "10 µM", "inhibition [%]": 30.7}
{"Compound": "CCN(CC)CCCC[C@H](NC(=O)[C@H](CC(C)C)NC(=O)[C@H](C)NC(=O)[C@H](Cc1ccccc1)NC(=O)c1ccc(C(C)(C)C)cc1)C(=O)N[C@@H](CO)C(=O)OC", "target": "TACR2", "observed": "ligand displacement", "method": "radioligand", "tested at": "10 µM", "inhibition [%]": 75}
{"Compound": "O=C(Nc1cccnn1)N1CCN([C@@H]2CCOc3cc(C(F)(F)F)ccc32)CC1", "target": "Somatostatin receptor type 4 (SSTR4, Homo sapiens, UniProt P31391)", "observed": "ligand displacement", "tested at": "20 µM", "inhibition [%]": 29}
{"Compound": "N#Cc1ccc(NCCNCC(=O)N2N=CCC2C#N)nc1 (centres unmarked)", "target": "Dipeptidyl peptidase 8", "observed": "enzyme activity", "action": "inhibitor", "tested at": "100 µM", "inhibition [%]": 81}
{"Compound": "C[C@H](C(=O)N[C@H]1COc2ccccc2[C@@H]1S(C)(=O)=O)c1ccc(F)cc1", "target": "TACR2", "observed": "cell-free assay", "tested at": "10 µM", "inhibition [%]": -21}
{"Compound": "C#Cc1n[nH]c2c(-c3cn(C(C)c4ccccn4)c(=O)[nH]c3=O)cc(F)cc12 (centres unmarked)", "target": "Glycogen synthase kinase-3 alpha (GSK3A, Homo sapiens, UniProt P49840)", "observed": "enzyme activity", "action": "inhibitor", "tested at": "1 µM", "inhibition [%]": 4.6}
{"Compound": "Cn1cc(-c2cc(F)cc(N3CCn4c(cc5c4CCCC5)C3=O)c2CO)cc(Nc2ccc(N3CCN(C4COC4)CC3)cn2)c1=O", "target": "Protein kinase C alpha type (PRKCA, Homo sapiens, UniProt P17252)", "observed": "enzyme activity", "action": "inhibitor", "tested at": "0.1 µM", "inhibition [%]": -11}
{"Compound": "O=C(CCCCCCC(=O)Nc1ccccc1)NO", "target": "HDAC1", "observed": "enzyme activity", "action": "inhibitor", "tested at": "0.1 µM", "inhibition [%]": 66.3}
{"Compound": "CN(C)C(=O)COC(=O)Cc1ccc(OC(=O)c2ccc(NC(=N)N)cc2)cc1", "target": "USP8", "observed": "enzyme activity", "action": "inhibitor", "tested at": "10 µM", "inhibition [%]": 0}
{"Compound": "CN(CCN1CCC(OC(=O)Nc2ccccc2-c2ccccc2)CC1)C(=O)c1ccc(CN2CCC(C(N)=O)CC2)cc1", "target": "TACR2", "observed": "ligand displacement", "method": "radioligand", "tested at": "1 µM", "inhibition [%]": 1}
{"Compound": "Cn1cc(-c2cccc(N3CCc4c(sc5c4CC(C)(C)C5)C3=O)c2CO)cc(Nc2ccncn2)c1=O", "target": "Testis-specific serine/threonine-protein kinase 2 (TSSK2, Homo sapiens, UniProt Q96PF2)", "observed": "enzyme activity", "action": "inhibitor", "tested at": "1 µM", "inhibition [%]": 2}
{"Compound": "c1ccc(C(NCCNC(c2ccccc2)c2ccccc2)c2ccccc2)cc1", "target": "TACR2", "observed": "cell-free assay", "tested at": "10 µM", "inhibition [%]": 40}
